Measured values from ChEMBL document CHEMBL5104102, “Discovery of FtsZ inhibitors by virtual screening as antibacterial agents and study of the inhibition mechanism” (RSC Med Chem, 2022).
In brackets after ≈: the same amount, converted by molar mass. Activity calls are given as the source filed them. The calls are words filed in the database; no cut-off is given here.

Legend:
[1] = test system: Staphylococcus aureus; test: Synergistic antibacterial activity against methicillin-resistant Staphylococcus aureus BAA 41 assessed as inhibition of bacterial growth incubated for 18 hrs in presence of methicillin by checkerboard assay; format: functional
Outline: (§1)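 Checkerboard: test compound serially diluted two-fold across the plate and methicillin serially diluted down it. Bacteria added at 5 × 10^5 CFU mL−1. Incubated at 37 °C for 16–24 h, then growth read at A600. Untreated-cell columns included. FICI calculated from the combination MICs.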

[2] = test system: Staphylococcus aureus; test: Antibacterial activity against methicillin-resistant Staphylococcus aureus ATCC 33591 assessed as inhibition of bacterial growth incubated for 18 hrs by CLSI protocol based two fold serial dilution method; format: functional
Outline: (§2)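 CAMHB culture grown overnight at 37 °C with shaking at 250 rpm, diluted 10-fold, and grown 2 h. Inoculum set to 5 × 10^6 CFU mL−1 by A600. Compounds in DMSO were serially diluted two-fold, with 1% DMSO per well. Read at A600 after 18 h at 37 °C. MIC is the lowest concentration giving A600 < 0.1. Run in duplicate.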

[3] = test system: Bacillus subtilis; test: Antibacterial activity against Bacillus subtilis 168 assessed as inhibition of bacterial growth incubated for 18 hrs by CLSI protocol based two-fold serial dilution assay; format: functional
Outline: (§3)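 B. subtilis 168 or E. coli ATCC 25922 was grown in MHB and tested by CLSI-based broth microdilution. An overnight culture (37 °C, 250 rpm) was diluted tenfold, grown 2 h, and set to 5 × 10^6 CFU mL−1 by A600. Cells were added to two-fold serial compound dilutions (1% DMSO) and incubated 18 h at 37 °C. Read-out was A600, in duplicate. MIC was the lowest concentration giving A600 < 0.1.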

[4] = test system: Staphylococcus aureus; test: Antibacterial activity against Staphylococcus aureus 29213 assessed as inhibition of bacterial growth incubated for 18 hrs by CLSI protocol based two fold serial dilution method; format: functional
Outline: as §3, with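 “S. aureus” for “B. subtilis 168 or E. coli”, “29213” for “25922”, “CAMHB” for “MHB”, “mL−1.” for “mL−1 by A600.”, “with” for “giving”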

[5] = test system: Staphylococcus aureus; test: Synergistic antibacterial activity against methicillin-resistant Staphylococcus aureus BAA 41 assessed as FICI incubated for 18 hrs in presence of methicillin by checkerboard assay; format: functional; outline: as §1
[6] = biological target: T1, Cell division protein FtsZ (Staphylococcus aureus) (UniProt P0A031); test: Inhibition of Staphylococcus aureus FtsZ polymerization assessed as increase in GTPase activity at 5 to 20 ug/ml incubated for 40 mins in presence of GTP by malachite green phosphate assay; settings: dose 5-20 µg/ml, DDE = dose-dependent effect
T1 sequence (whole entry): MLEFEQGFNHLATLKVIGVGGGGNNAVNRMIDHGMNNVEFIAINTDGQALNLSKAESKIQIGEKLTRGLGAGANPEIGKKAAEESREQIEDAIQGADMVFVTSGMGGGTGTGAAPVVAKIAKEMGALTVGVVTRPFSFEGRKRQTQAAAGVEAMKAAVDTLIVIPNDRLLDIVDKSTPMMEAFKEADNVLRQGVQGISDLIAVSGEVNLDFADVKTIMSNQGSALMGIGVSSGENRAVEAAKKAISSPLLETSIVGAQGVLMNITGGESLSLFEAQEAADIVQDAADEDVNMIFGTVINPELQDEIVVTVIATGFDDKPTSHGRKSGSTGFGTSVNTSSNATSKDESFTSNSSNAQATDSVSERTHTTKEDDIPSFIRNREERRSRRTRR
Outline: (§4)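 Purified S. aureus FtsZ (3 μM) was preincubated with serially diluted compound in 50 mM MOPS pH 6.5 for 30 min at room temperature; 1% DMSO served as control. MgCl2 (5 mM) and KCl (200 mM) were added, and the reaction was started with 250 μM GTP for 10 min at 37 °C. Malachite green reagent was then developed 30 min at 37 °C, and released phosphate was read at A600.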

[7] = test system: Staphylococcus aureus; test: Antibacterial activity against methicillin-resistant Staphylococcus aureus BAA 44 assessed as inhibition of bacterial growth incubated for 18 hrs by CLSI protocol based two fold serial dilution method; format: functional; outline: as §2
[8] = biological target: T1, Cell division protein FtsZ (Staphylococcus aureus); test: Inhibition of Staphylococcus aureus FtsZ polymerization assessed as increase in GTPase activity at 1 ug/ml incubated for 40 mins in presence of GTP by malachite green phosphate assay; settings: dose 1.0 µg/ml; outline: as §4
[9] = test system: Staphylococcus aureus; test: Bactericidal activity against methicillin-resistant Staphylococcus aureus BAA 41 assessed as inhibition of bacterial growth at 4 ug/ml incubated for 24 hrs by time-kill assay; format: functional; settings: dose 4 µg/ml
Outline: (§5)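 Time-kill: 3 mL culture at 5 × 10^5 CFU mL−1 exposed to compound at several concentrations or to 1% DMSO control at 37 °C with shaking at 250 rpm, over 24 h. 100 μL samples taken at intervals, diluted as needed, and spread on agar. Colonies counted after 24 h at 37 °C.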

[10] = test system: Staphylococcus aureus; test: Antibacterial activity against methicillin-resistant Staphylococcus aureus BAA 1720 assessed as inhibition of bacterial growth incubated for 18 hrs by CLSI protocol based two fold serial dilution method; format: functional; outline: as §2
[11] = Ratio of MBC for bactericidal activity against methicillin-resistant Staphylococcus aureus BAA 41 to MIC for antibacterial activity against methicillin-resistant Staphylococcus aureus BAA 41; format: functional
Outline: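 MBC: culture at 5 × 10^5 CFU mL−1 incubated overnight at 37 °C with shaking and compound or 1% DMSO, then diluted ≥10-fold and plated on TSA for 24 h at 37 °C. MBC is the lowest concentration giving ≥99.9% reduction of the initial count. MBC is divided by the broth-dilution MIC (A600 < 0.1 after 18 h).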

[12] = test system: Staphylococcus aureus; test: Bactericidal activity against methicillin-resistant Staphylococcus aureus BAA 41 assessed as inhibition of bacterial growth at 1 ug/ml incubated for 24 hrs by time-kill assay; format: functional, organism-based; settings: dose 1.0 µg/ml; outline: as §5
[13] = test system: Staphylococcus aureus; test: Bactericidal activity against methicillin-resistant Staphylococcus aureus BAA 41 assessed as inhibition of bacterial growth at 8 ug/ml incubated for 24 hrs by time-kill assay; format: functional; settings: dose 8 µg/ml; outline: as §5
[14] = test system: Escherichia coli; test: Antibacterial activity against Escherichia coli 25922 assessed as inhibition of bacterial growth incubated for 18 hrs by CLSI protocol based two fold serial dilution method; format: functional; outline: as §3
[15] = biological target: T2, Cell division protein FtsZ (Bacillus subtilis (strain 168)) (UniProt P17865); test: Inhibition of GFP-tagged FtsZ in Bacillus subtilis 168 assessed as inhibition of z-ring formation at 0.125 ug/ml incubated for 4 hrs by FM 5-96 dye based super-resolution microscopy; settings: dose 0.125 µg/ml
T2 sequence (whole entry): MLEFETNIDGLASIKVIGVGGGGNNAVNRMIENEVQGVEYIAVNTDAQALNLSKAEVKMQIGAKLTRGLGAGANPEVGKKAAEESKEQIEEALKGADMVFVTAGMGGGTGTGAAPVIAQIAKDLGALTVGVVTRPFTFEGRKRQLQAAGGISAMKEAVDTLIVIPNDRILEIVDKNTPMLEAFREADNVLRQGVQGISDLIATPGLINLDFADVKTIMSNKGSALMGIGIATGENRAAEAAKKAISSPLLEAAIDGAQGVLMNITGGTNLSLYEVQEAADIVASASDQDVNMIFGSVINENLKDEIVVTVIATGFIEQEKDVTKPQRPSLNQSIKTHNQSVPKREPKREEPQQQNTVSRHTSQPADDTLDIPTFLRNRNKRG
Outline: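 B. subtilis 168 carried an IPTG-inducible FtsZ-GFP plasmid and was grown overnight at 37 °C in LB with 30 μg mL−1 chloramphenicol. It was back-diluted to A600 = 0.01, induced with 40 μM IPTG, and treated with compound for 4 h at 37 °C with shaking. Cells were pelleted, resuspended in PBS and mounted on agarose pads. Membranes were stained with FM 5-96, and FtsZ-GFP localization was imaged by super-resolution microscopy (N-SIM).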

[16] = test system: Staphylococcus aureus; test: Bactericidal activity against methicillin-resistant Staphylococcus aureus BAA 41 assessed as inhibition of bacterial growth at 2 ug/ml incubated for 24 hrs by time-kill assay; format: functional, organism-based; settings: dose 2.0 µg/ml; outline: as §5
[17] = test system: Staphylococcus aureus; test: Antibacterial activity against methicillin-resistant Staphylococcus aureus BAA 41 assessed as inhibition of bacterial growth incubated for 18 hrs by CLSI protocol based two fold serial dilution method; format: functional; outline: as §2
[18] = test system: Staphylococcus aureus; test: Bactericidal activity against methicillin-resistant Staphylococcus aureus BAA 41 assessed as inhibition of bacterial growth incubated for 24 hrs by time-kill assay; format: functional; outline: as §5
[19] = test system: Escherichia coli; test: Synergistic antibacterial activity against Escherichia coli 25922 assessed as inhibition of bacterial growth incubated for 18 hrs in presence of PMBN by checkerboard assay; format: functional
Outline: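 E. coli ATCC 25922 was tested in MHB by the broth microdilution format with two-fold serial compound dilutions. Polymyxin B nonapeptide was added to each well at 20 μg mL−1 final before adding bacteria at 5 × 10^5 CFU mL−1. Growth was read by A600.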

[20] = test system: Bacillus subtilis; test: Antibacterial activity against Bacillus subtilis 168 assessed as cell length at 0.5 ug/ml incubated for 4 hrs by phase-contrast microscopy; format: functional; settings: dose 0.5 µg/ml
Outline: (§6)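 B. subtilis 168 overnight culture was diluted tenfold into fresh medium and grown 2 h. It was then adjusted to A600 = 0.01, given compound, and incubated 4 h at 37 °C; 1% (v/v) DMSO was the control. Cells were harvested, resuspended in LB, mounted on 1.2% agarose pads and imaged by phase contrast. Lengths of 100 cells per condition were measured to give length distributions and averages.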

[21] = test system: Staphylococcus aureus; test: Antibacterial activity against methicillin-resistant Staphylococcus aureus ATCC 43300 assessed as inhibition of bacterial growth incubated for 18 hrs by CLSI protocol based two fold serial dilution method; format: functional; outline: as §2
[22] = test system: Staphylococcus aureus; test: Antibacterial activity against methicillin-resistant Staphylococcus aureus ATCC 33592 assessed as inhibition of bacterial growth incubated for 18 hrs by CLSI protocol based two fold serial dilution method; format: functional; outline: as §2
[23] = test system: Bacillus subtilis; test: Antibacterial activity against Bacillus subtilis 168 assessed as cell elongation at 0.5 ug/ml incubated for 4 hrs by phase-contrast microscopy; format: functional; settings: dose 0.5 µg/ml; outline: as §6

Work on `NC(=O)c1c(F)ccc(OCc2nc3cc(Cl)cnc3s2)c1F` yielded an MIC [1] of 0.5 µg/mL, an MIC [2] of 1 µg/mL (≈ 2.81 µM) and an MIC [3] of 0.5 µg/mL (≈ 1.41 µM). For the same compound, the MIC [4] was 0.5 µg/mL (≈ 1.41 µM), the “fractional inhibitory concentration index (FICI)” value [5] was 0.52 and the inhibition [6] was “Dde”. The MIC [7] was 1 µg/mL (≈ 2.81 µM), the inhibition [8] was 105% and the Activity [9] was 0 log10CFU/ml. For the same compound, the MIC [10] was 1 µg/mL (≈ 2.81 µM), the Ratio [11] was 2 and the Activity [12] was “Active”. For the same compound, the Activity [13] was 0 log10CFU/ml, the MIC [14] was > 128 µg/mL and the inhibition [15] was “Active”. For the same compound, the Activity [16] was “Active”, the MIC [17] was 0.5 µg/mL (≈ 1.41 µM) and the MBC [18] was 2 µg/mL (≈ 5.62 µM). The MIC [19] was 32 µg/mL, the Activity [20] was 135.8 um and the MIC [21] was 1 µg/mL (≈ 2.81 µM). It also gave an MIC [22] of 2 µg/mL (≈ 5.62 µM) and an Activity [23] of 33%.
With `CN(C)C(=O)[C@H](O)[C@H](Cc1ccccc1)NC(=O)c1cc2cc(Cl)ccc2[nH]1` the MIC [2] was > 128 µg/mL, the MIC [3] was 16 µg/mL (≈ 40 µM) and the MIC [4] was > 128 µg/mL. The MIC [7] was > 128 µg/mL, the MIC [10] was > 128 µg/mL and the MIC [14] was > 128 µg/mL. For the same compound, the MIC [17] was > 128 µg/mL, the MIC [21] was 32 µg/mL (≈ 80 µM) and the MIC [22] was > 128 µg/mL.
For `CCOC(=O)C(CCc1ccccc1)NC(C)C(=O)N1Cc2ccccc2CC1C(=O)O.Cl` (stereo not given), the MIC [3] was > 128 µg/mL, the MIC [4] was > 128 µg/mL and the MIC [14] was > 128 µg/mL.
